Results published in ChEMBL document CHEMBL4359882, “Synthesis, molecular docking, and QSAR study of bis-sulfonamide derivatives as potential aromatase inhibitors” (Bioorg Med Chem, 2019).
pIC50: −log10 of the molar value.

Columns and labels:
T47D = assay: Cytotoxicity against human T47D cells assessed as reduction in cell growth measured after 48 hrs by MTT assay; assay type: functional, cell-based
Outline: (§1)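 T47-D cells kept in RPMI-1640 with 2 mM L-glutamine, insulin, 4.5 g/L glucose and 10% FBS. MRC-5 cells kept in DMEM with 10% FBS. Cells seeded at 10,000-20,000 per well and preincubated 24 h at 37 °C in 5% CO2. Serial dilutions added, then incubated 48 h. MTT for 2-4 h, formazan dissolved in DMSO, read at 550/650 nm. IC50 is the concentration giving 50% growth inhibition.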

Aromatase = molecular target: T1, Aromatase (Homo sapiens, UniProt P11511); assay: Inhibition of recombinant human aromatase expressed in baculovirus infected insect cells using O-benzyl fluorescein benzyl ester as substrate in presence of NADPH generating system by fluorescence based analysis
T1 sequence (P11511 whole entry): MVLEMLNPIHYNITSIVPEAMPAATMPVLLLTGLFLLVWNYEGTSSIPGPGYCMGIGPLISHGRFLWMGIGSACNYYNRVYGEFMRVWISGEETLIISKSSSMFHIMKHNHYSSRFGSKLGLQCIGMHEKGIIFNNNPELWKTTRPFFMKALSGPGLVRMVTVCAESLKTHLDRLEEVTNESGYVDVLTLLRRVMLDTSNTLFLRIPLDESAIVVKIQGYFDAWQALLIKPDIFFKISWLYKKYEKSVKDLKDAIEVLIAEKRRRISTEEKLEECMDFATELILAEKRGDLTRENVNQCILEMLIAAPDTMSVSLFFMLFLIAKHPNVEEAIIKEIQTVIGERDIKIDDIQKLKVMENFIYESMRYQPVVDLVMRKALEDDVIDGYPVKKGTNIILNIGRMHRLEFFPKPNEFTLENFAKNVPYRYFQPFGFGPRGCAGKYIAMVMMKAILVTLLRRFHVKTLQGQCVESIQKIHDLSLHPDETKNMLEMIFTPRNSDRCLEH

Homo sapiens = species: Homo sapiens; assay: Selectivity index, ratio of IC50 for human MRC5 cells by MTT assay to IC50 for human recombinant aromatase expressed in baculovirus infected insect cells
MRC5 = assay: Cytotoxicity against human MRC5 cells assessed as reduction in cell growth measured after 48 hrs by MTT assay; assay type: cell-based; details: MRC5, 48 h; outline: as §1
[1] = Homo sapiens, T47D, 48 h, read-out: IC50

O=S(=O)(NCc1cccc(CNS(=O)(=O)c2ccc3ccccc3c2)c1)c1ccc2ccccc2c1
IC50 (T47D; [1]): > 50 µg/mL
pIC50 (Aromatase): 6.68
Ratio IC50 (Homo sapiens): > 461
IC50 (MRC5): > 50 µg/mL

O=[N+]([O-])c1cccc(S(=O)(=O)NCc2cccc(CNS(=O)(=O)c3cccc([N+](=O)[O-])c3)c2)c1
IC50 (T47D; [1]): > 50 µg/mL
pIC50 (Aromatase): 5.56
Ratio IC50 (Homo sapiens): > 35.9
IC50 (MRC5): > 50 µg/mL

O=[N+]([O-])c1ccccc1S(=O)(=O)NCc1cccc(CNS(=O)(=O)c2ccccc2[N+](=O)[O-])c1
pIC50 (T47D; [1]): 4.12
pIC50 (Aromatase): 5.44
Ratio IC50 (Homo sapiens): > 26.9
IC50 (MRC5): > 50 µg/mL

Cc1cc(C)c(C)c(S(=O)(=O)NCc2ccc(CNS(=O)(=O)c3c(C)c(C)cc(C)c3C)cc2)c1C
IC50 (T47D; [1]): > 50 µg/mL
pIC50 (Aromatase): < 4.90
pIC50 (MRC5): 4.79

Cc1cc(C)c(C)c(S(=O)(=O)NCc2cccc(CNS(=O)(=O)c3c(C)c(C)cc(C)c3C)c2)c1C
pIC50 (T47D; [1]): 4.51
pIC50 (Aromatase): 5.49
Ratio IC50 (Homo sapiens): 25.3
pIC50 (MRC5): 4.09

O=S(=O)(NCc1cccc(CNS(=O)(=O)c2ccc(C(F)(F)F)cc2)c1)c1ccc(C(F)(F)F)cc1
pIC50 (T47D; [1]): 4.12
pIC50 (Aromatase): 6.37
Ratio IC50 (Homo sapiens): 173
pIC50 (MRC5): 4.13

N#Cc1ccc(S(=O)(=O)NCc2ccc(CNS(=O)(=O)c3ccc(C#N)cc3)cc2)cc1
IC50 (T47D; [1]): > 50 µg/mL
pIC50 (Aromatase): 6.18
Ratio IC50 (Homo sapiens): 141
pIC50 (MRC5): 4.03

O=[N+]([O-])c1ccc(NC(=S)NCc2cccc(CNC(=S)Nc3ccc([N+](=O)[O-])cc3)c2)cc1
pIC50 (Aromatase): 6.10

COc1ccc(S(=O)(=O)Nc2cccc(NS(=O)(=O)c3ccc(OC)cc3)c2)cc1
IC50 (T47D; [1]): > 50 µg/mL
pIC50 (Aromatase): 6.28
Ratio IC50 (Homo sapiens): > 210
IC50 (MRC5): > 50 µg/mL

O=S(=O)(NCc1cccc(CNS(=O)(=O)c2ccc(Br)cc2)c1)c1ccc(Br)cc1
IC50 (T47D; t47d): Nd(Insoluble)
pIC50 (Aromatase): 7.22
Ratio IC50 (Homo sapiens): > 1450
IC50 (MRC5): > 50 µg/mL

S=C(NCc1cccc(CNC(=S)Nc2ccc(Cl)cc2)c1)Nc1ccc(Cl)cc1
pIC50 (Aromatase): 5.26

O=S(=O)(NCc1cccc(CNS(=O)(=O)c2ccc(F)cc2)c1)c1ccc(F)cc1
IC50 (T47D; t47d): Nd(Insoluble)
pIC50 (Aromatase): 5.66
Ratio IC50 (Homo sapiens): > 50.5
IC50 (MRC5): > 50 µg/mL

O=S(=O)(Nc1cccc(NS(=O)(=O)c2ccc(Cl)cc2)c1)c1ccc(Cl)cc1
pIC50 (T47D; [1]): 4.06
pIC50 (Aromatase): 6.11
Ratio IC50 (Homo sapiens): 80.9
pIC50 (MRC5): 4.20

Nc1cccc(S(=O)(=O)NCc2cccc(CNS(=O)(=O)c3cccc(N)c3)c2)c1
pIC50 (T47D; [1]): 4.04
pIC50 (Aromatase): 5.48
Ratio IC50 (Homo sapiens): > 33.9
IC50 (MRC5): > 50 µg/mL

COc1cccc2c1C(=O)c1c(O)c3c(c(O)c1C2=O)C[C@@](O)(C(=O)CO)C[C@@H]3O[C@H]1C[C@H](N)[C@H](O)[C@H](C)O1 [DOXORUBICIN]
pIC50 (T47D; [1]): 6.06
pIC50 (MRC5): 5.66

O=S(=O)(NCc1cccc(CNS(=O)(=O)c2ccc(Cl)cc2)c1)c1ccc(Cl)cc1
pIC50 (T47D; [1]): 4.43
pIC50 (Aromatase): 7.30
Ratio IC50 (Homo sapiens): 1370
pIC50 (MRC5): 4.16

N#Cc1ccc(S(=O)(=O)NCc2cccc(CNS(=O)(=O)c3ccc(C#N)cc3)c2)cc1
pIC50 (T47D; [1]): 4.16
pIC50 (Aromatase): 6.80
Ratio IC50 (Homo sapiens): > 670
IC50 (MRC5): > 50 µg/mL

CC(=O)c1ccc(S(=O)(=O)NCc2cccc(CNS(=O)(=O)c3ccc(C(C)=O)cc3)c2)cc1
IC50 (T47D; [1]): > 50 µg/mL
pIC50 (Aromatase): 6.55
Ratio IC50 (Homo sapiens): > 357
IC50 (MRC5): > 50 µg/mL

O=[N+]([O-])c1ccc(S(=O)(=O)NCc2cccc(CNS(=O)(=O)c3ccc([N+](=O)[O-])cc3)c2)cc1
pIC50 (T47D; [1]): 4.41
pIC50 (Aromatase): 6.43
Ratio IC50 (Homo sapiens): > 267
IC50 (MRC5): > 50 µg/mL

COc1ccc(S(=O)(=O)NCc2cccc(CNS(=O)(=O)c3ccc(OC)cc3)c2)cc1
pIC50 (T47D; [1]): 4.12
pIC50 (Aromatase): 4.94
Ratio IC50 (Homo sapiens): > 9.04
IC50 (MRC5): > 50 µg/mL

Cc1ccc(S(=O)(=O)NCc2cccc(CNS(=O)(=O)c3ccc(C)cc3)c2)cc1
pIC50 (T47D; [1]): 4.36
pIC50 (Aromatase): 6.89
Ratio IC50 (Homo sapiens): > 865
IC50 (MRC5): > 50 µg/mL
